Measurements as given in ChEMBL document CHEMBL5712917, “G9a regulates tumorigenicity and stemness through genome-wide DNA methylation reprogramming in non-small cell lung cancer” (Clin Epigenetics, 2020).
Calls of active or inactive are those of the source.

Legend:
[1] = tested on: LCSC-2; assay: Antitumor activity against human LCSC-2 cells assessed as increase in FOXP1 expression by Western blot analysis; assay type: functional, cell-based
Outline: (§1)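 Western blot on TICs exposed to G9A inhibitor. Cells lysed in 2X SDS buffer; 10 μl lysate or 20 μg protein run on 4–12% SDS-PAGE, transferred to PVDF, blocked in 5% non-fat milk/TBST, then probed with primary and secondary antibodies against each target protein.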

[2] = tested on: LCSC-4; assay: Antitumor activity against human LCSC-4 cells xenografted in NOD-SCID mouse assessed as decrease in H3K9Me2 expression at 10 mg/kg, ip administered for 8 weeks by immunohistochemical staining assay; assay type: functional, organism-based
Outline: (§2)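 NOD-SCID mice given 100,000 single cells from dissociated wild-type TIC spheres subcutaneously. Established tumors split into vehicle or 10 mg/kg inhibitor groups, dosed intraperitoneally for 8 weeks. Tumor size measured weekly and tumor weight taken at euthanasia. Tumors fixed in 10% formaldehyde and stained by IHC (×20) for G9A, H3K9Me2, FOXP1 and SP5; t test.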

[3] = tested on: LCSC-2; assay: Antitumor activity against human LCSC-2 cells assessed as increase in DPP4 expression by Western blot analysis; assay type: functional, cell-based; outline: as §1
[4] = tested on: LCSC-1; assay: Antitumor activity against human LCSC-1 cells assessed as decrease in tumor sphere formation at 10 uM for 72 hrs; assay type: functional, cell-based
Outline: (§3)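 Single cells from accutase-dissociated tumorspheres, 50,000–100,000 per well, grown in serum-free sphere medium (B-27, EGF, FGF, heparin). Exposed to 10 μM inhibitor at 37 °C for 72 h, then imaged. Sphere-forming capacity was scored by sphere size, and treated cells were compared with control by t test.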

[5] = tested on: LCSC-4; assay: Antitumor activity against human LCSC-4 cells assessed as increase in DPP4 expression by Western blot analysis; assay type: functional, cell-based; outline: as §1
[6] = tested on: LCSC-4; assay: Antitumor activity against human LCSC-4 cells assessed as increase in CDYL2 expression by Western blot analysis; assay type: functional, cell-based; outline: as §1
[7] = tested on: LCSC-4; assay: Antitumor activity against human LCSC-4 cells xenografted in NOD-SCID mouse assessed as suppression of tumor volume at 10 mg/kg, ip administered for 8 weeks; assay type: functional, organism-based; outline: as §2
[8] = tested on: LCSC-4; assay: Antitumor activity against human LCSC-4 cell assessed as decrease in cell proliferation at 10 uM for 72 hrs by CCK-8 assay; assay type: functional, cell-based
Outline: (§4)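 TIC spheres dissociated to single cells with accutase and grown in serum-free DMEM/F12 with B-27, 25 ng/ml EGF, 25 ng/ml FGF and heparin. Cells were treated with 10 μM inhibitor at 37 °C for 72 h in 96-well format. CCK-8 solution was then added for 1–4 h and absorbance read at 450 nm. Groups compared against control by t test.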

[9] = tested on: LCSC-2 (human); assay: Antitumor activity against human LCSC-2 cells xenografted in NOD-SCID mouse assessed as decrease in G9a expression at 10 mg/kg, ip administered for 8 weeks by immunohistochemical staining assay
[10] = tested on: LCSC-2 (human); assay: Antitumor activity against human LCSC-2 cells xenografted in NOD-SCID mouse assessed as decrease in H3K9Me2 expression at 10 mg/kg, ip administered for 8 weeks by immunohistochemical staining assay
[11] = tested on: LCSC-1; assay: Antitumor activity against human LCSC-1 cells assessed as decrease in cell proliferation at 10 uM for 72 hrs by CCK-8 assay; assay type: functional, cell-based; outline: as §4
[12] = tested on: LCSC-2 (human); assay: Antitumor activity against human LCSC-2 cells xenografted in NOD-SCID mouse assessed as suppression of tumor volume at 10 mg/kg, ip administered for 8 weeks
[13] = tested on: LCSC-4; assay: Antitumor activity against human LCSC-4 cells assessed as decrease in tumor sphere formation at 10 uM for 72 hrs; assay type: functional, cell-based; outline: as §3
[14] = tested on: LCSC-2; assay: Antitumor activity against human LCSC-2 cells assessed as increase in ROBO1 expression by Western blot analysis; assay type: functional, cell-based; outline: as §1
[15] = tested on: LCSC-2; assay: Antitumor activity against human LCSC-2 cells assessed as decrease in tumor sphere formation at 10 uM for 72 hrs; assay type: functional, cell-based; outline: as §3
[16] = tested on: LCSC-4; assay: Antitumor activity against human LCSC-4 cells assessed as increase in ROBO1 expression by Western blot analysis; assay type: functional, cell-based; outline: as §1
[17] = tested on: LCSC-2; assay: Antitumor activity against human LCSC-2 cells assessed as decrease in cell proliferation at 10 uM for 72 hrs by CCK-8 assay; assay type: functional, cell-based; outline: as §4
[18] = tested on: LCSC-4; assay: Antitumor activity against human LCSC-4 cells xenografted in NOD-SCID mouse assessed as increase in SP5 expression at 10 mg/kg, ip administered for 8 weeks by immunohistochemical staining assay; assay type: functional, organism-based; outline: as §2
[19] = tested on: LCSC-4; assay: Antitumor activity against human LCSC-4 cells assessed as increase in STAMBPL1 expression by Western blot analysis; assay type: functional, cell-based; outline: as §1
[20] = tested on: LCSC-4; assay: Antitumor activity against human LCSC-4 cells assessed as increase in FOXP1 expression by Western blot analysis; assay type: functional, cell-based; outline: as §1
[21] = tested on: LCSC-2; assay: Antitumor activity against human LCSC-2 cells assessed as increase in SP5 expression by Western blot analysis; assay type: functional, cell-based; outline: as §1
[22] = tested on: LCSC-2 (human); assay: Antitumor activity against human LCSC-2 cells xenografted in NOD-SCID mouse assessed as increase in FOXP1 expression at 10 mg/kg, ip administered for 8 weeks by immunohistochemical staining assay
[23] = tested on: LCSC-4; assay: Antitumor activity against human LCSC-4 cells xenografted in NOD-SCID mouse assessed as decrease in G9a expression at 10 mg/kg, ip administered for 8 weeks by immunohistochemical staining assay; assay type: functional, organism-based; outline: as §2
[24] = tested on: LCSC-2; assay: Antitumor activity against human LCSC-2 cells assessed as increase in STAMBPL1 expression by Western blot analysis; assay type: functional, cell-based; outline: as §1
[25] = tested on: LCSC-4; assay: Antitumor activity against human LCSC-4 cells assessed as increase in SP5 expression by Western blot analysis; assay type: functional, cell-based; outline: as §1
[26] = tested on: LCSC-2 (human); assay: Antitumor activity against human LCSC-2 cells xenografted in NOD-SCID mouse assessed as increase in SP5 expression at 10 mg/kg, ip administered for 8 weeks by immunohistochemical staining assay
[27] = tested on: LCSC-4; assay: Antitumor activity against human LCSC-4 cells xenografted in NOD-SCID mouse assessed as increase in FOXP1 expression at 10 mg/kg, ip administered for 8 weeks by immunohistochemical staining assay; assay type: functional, organism-based; outline: as §2
[28] = tested on: LCSC-2; assay: Antitumor activity against human LCSC-2 cells assessed as increase in CDYL2 expression by Western blot analysis; assay type: functional, cell-based; outline: as §1

Measured: Activity

COc1cc2c(NC3CCN(C(C)C)CC3)nc(N3CCC(F)(F)CC3)nc2cc1OCCCN1CCCC1
active: all assays above
